SMILES strings stand for the structures.

For assay [1], the target named is T1, Motilin receptor (Homo sapiens, UniProt O43193). The experiment in a line: Displacement of [125I]motilin from human MOTR. Summed up: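 Competition binding on isolated membranes expressing human motilin receptor, with radioiodinated porcine motilin ([125I]-motilin) as tracer. 11-point concentration curves gave Ki, with a top test concentration of 10 µM. Compounds came from 10 mM DMSO stocks stored at -60 °C.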

Assay [2] has as its target T1, Motilin receptor. The experiment in a line: Activity at human MOTR expressed in CHO cells assessed as inhibition of motilin-induced calcium release upto 10 uM. Format: functional, cell-based. The settings on record: filed as antagonist. Summed up:
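Aequorin luminescence assay on whole CHO cells expressing cloned human motilin receptor, measuring inhibition of motilin-induced Ca2+ release. Agonist activity was also checked at concentrations up to 10 µM. Compounds were TFA salts held as 10 mM DMSO stocks at -60 °C.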

The species named for assay [3] is Oryctolagus cuniculus. The assay can be described thus: Antagonist activity against rabbit duodenum. The following applies: read-out: pA2 (converted).
For assay [4], the target named is T1, Motilin receptor. The assay can be described thus: Activity at human MOTR expressed in CHO cells assessed as inhibition of motilin-induced calcium release. The assay is classed as functional, cell-based. A digest of the protocol:
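Whole CHO cells expressing cloned human motilin receptor; intracellular Ca2+ release evoked by motilin read out by aequorin luminescence. Compounds were tested in antagonist mode and also checked for agonist activity at concentrations up to 10 µM. Compound stocks were 10 mM in DMSO, stored at -60 °C.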

T1 sequence (O43193 whole entry): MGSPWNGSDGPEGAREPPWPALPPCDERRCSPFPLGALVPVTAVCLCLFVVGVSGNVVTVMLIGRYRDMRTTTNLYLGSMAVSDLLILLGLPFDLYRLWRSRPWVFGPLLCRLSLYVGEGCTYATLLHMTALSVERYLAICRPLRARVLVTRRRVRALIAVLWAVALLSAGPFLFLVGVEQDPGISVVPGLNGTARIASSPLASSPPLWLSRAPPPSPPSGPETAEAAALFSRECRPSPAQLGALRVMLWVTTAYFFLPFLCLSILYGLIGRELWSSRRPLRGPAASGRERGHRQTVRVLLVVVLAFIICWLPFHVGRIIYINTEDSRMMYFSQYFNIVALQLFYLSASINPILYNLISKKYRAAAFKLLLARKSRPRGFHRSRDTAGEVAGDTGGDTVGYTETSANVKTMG

As for `CCC[C@@H]1NC(=O)[C@@H](C(C)C)NC(=O)[C@@H](Cc2ccc(OC)cc2)NCCOc2ccccc2CCCNC1=O`, in assay [1], the Ki is 8 nM. Besides, in assay [2], the Activity result is “Antagonist”. The Kb in assay [3] was 100 nM. In addition, the 50% inhibitory concentration (IC50) in assay [4] worked out at 23 nM.
Consider `CCC[C@@H]1NC(=O)[C@@H](C(C)C)NC(=O)[C@@H](Cc2ccc(O)cc2)NCCOc2ccccc2/C=C/CNC1=O`, for which the Ki in assay [1] stood at 137 nM. Also, the Activity result in assay [2] was “Antagonist”. Further, the IC50 in assay [4] is 74 nM.
Regarding `CCC[C@@H]1NC(=O)[C@@H](CO)NC(=O)[C@@H](Cc2ccc(O)cc2)NCCOc2ccccc2/C=C/CNC1=O`, the inhibition constant (Ki) in assay [1] is more than 10000 nM. In assay [2], the Activity entry was “Antagonist”.
In the same order, the values of `CC(C)C[C@@H]1NC(=O)[C@@H](C(C)C)NC(=O)[C@@H](Cc2ccc(O)cc2)NCCOc2ccccc2/C=C/CNC1=O` are 62 nM and “Antagonist”.
In turn, `CCC[C@@H]1NC(=O)[C@@H](C(C)C)NC(=O)[C@@H](Cc2cccc3ccccc23)NCCOc2ccccc2CCCNC1=O` displayed a Ki in assay [1] of 8.3 nM. Also, in assay [2], the Activity result was “Antagonist”.
Taken in the same sequence, the figures for `CCC[C@@H]1OC(=O)[C@@H](C(C)C)NC(=O)[C@@H](Cc2ccc(O)cc2)NCCOc2ccccc2CCCNC1=O` were 1880 nM and “Antagonist”.

Broadly, the Ki is the dissociation constant of the complex between target and ligand, obtained from inhibition or displacement. A low value points to tighter binding. In general, IC50 refers to the concentration that gives 50% inhibition.

(Values after ChEMBL document CHEMBL1137350, “Discovery of a new class of macrocyclic antagonists to the human motilin receptor” (J Med Chem, 2006).)
